# Assay results: ChEMBL document CHEMBL1140662, “Benzo[b]thiophene-based histone deacetylase inhibitors” (Bioorg Med Chem Lett, 2007)
# Assays:
# [1] = Antiproliferative activity against mouse SC9 cells; type: functional, cell-based
# Summary of the method: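 Murine erythroleukemia SC-9 cells were exposed to vehicle or increasing compound concentrations for 48 h, and proliferation was read by MTS assay. IC50 values are means of three experiments.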
# Histone deacetylase 1 [2] = target: T1, Histone deacetylase 1 (Homo sapiens, UniProt Q13547); assay: Inhibition of HDAC1
# T1 sequence (Q13547 whole entry): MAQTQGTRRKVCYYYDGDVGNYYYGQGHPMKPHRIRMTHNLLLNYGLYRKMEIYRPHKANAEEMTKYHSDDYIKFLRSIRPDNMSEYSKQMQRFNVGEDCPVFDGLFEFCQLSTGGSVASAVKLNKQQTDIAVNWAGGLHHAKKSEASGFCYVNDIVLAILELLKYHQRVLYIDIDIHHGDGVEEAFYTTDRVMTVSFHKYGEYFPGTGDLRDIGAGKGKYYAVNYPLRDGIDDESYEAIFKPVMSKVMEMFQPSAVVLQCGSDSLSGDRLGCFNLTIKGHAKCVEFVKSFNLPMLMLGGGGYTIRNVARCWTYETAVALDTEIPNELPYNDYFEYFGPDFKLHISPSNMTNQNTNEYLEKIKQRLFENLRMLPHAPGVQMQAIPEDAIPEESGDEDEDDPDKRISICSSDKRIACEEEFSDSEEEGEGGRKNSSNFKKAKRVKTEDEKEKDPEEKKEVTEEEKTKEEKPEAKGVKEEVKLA
# Summary of the method: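 Epitope-tagged human HDAC1 complex, immuno-purified from stably expressing mammalian cells, tested against a commercial HDAC substrate. IC50 values are means of three experiments.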
# Histone deacetylase 1 [3] = target: T1, Histone deacetylase 1; assay: Inhibition of HDAC1 at 10 uM
smiles,measurement,setting,value
O=C(Nc1ccc2cc(C(=O)NO)sc2c1)c1ccccc1,IC50,[1],2900 nM
CCC(C(=O)Nc1ccc2cc(C(=O)NO)sc2c1)c1ccccc1 (stereo unspecified),IC50,Histone deacetylase 1 [2],40 nM
same,IC50,[1],225 nM
O=C(NCc1ccc2cc(C(=O)NO)sc2c1)c1ccccc1,IC50,Histone deacetylase 1 [2],10 nM
same,IC50,[1],190 nM
O=C(NO)c1cc2cc(CNc3ccccc3)ccc2s1,IC50,Histone deacetylase 1 [2],175 nM
same,IC50,[1],4870 nM
O=C(NO)c1csc2ccccc12,inhibition,Histone deacetylase 1 [3],38%
O=C(Cc1ccccc1)NCc1ccc2cc(C(=O)NO)sc2c1,IC50,Histone deacetylase 1 [2],70 nM
same,IC50,[1],1220 nM
O=C(NCc1ccccc1)c1ccc2sc(C(=O)NO)cc2c1,IC50,Histone deacetylase 1 [2],75 nM
same,IC50,[1],1700 nM
O=C(Cc1ccc(F)cc1)Nc1ccc2cc(C(=O)NO)sc2c1,IC50,Histone deacetylase 1 [2],20 nM
same,IC50,[1],230 nM
O=C(NO)c1cc2ccc(CNCCc3ccccc3)cc2s1,IC50,Histone deacetylase 1 [2],128 nM
same,IC50,[1],455 nM
O=C(Cc1ccccc1)Nc1ccc2cc(C(=O)NO)sc2c1,IC50,Histone deacetylase 1 [2],10 nM
same,IC50,[1],220 nM
O=C(NO)c1cc2cc(CNCc3ccccc3)ccc2s1,IC50,[1],475 nM
COC(=O)c1ccc2cc(C(=O)NO)sc2c1,IC50,[1],13900 nM
O=C(NO)c1cc2ccc(CNCc3ccccc3)cc2s1,IC50,Histone deacetylase 1 [2],50 nM
same,IC50,[1],160 nM
O=C(CCc1ccccc1)Nc1ccc2cc(C(=O)NO)sc2c1,IC50,Histone deacetylase 1 [2],55 nM
same,IC50,[1],5580 nM
O=C(NO)c1cc2ccc(CNc3ccccc3)cc2s1,IC50,Histone deacetylase 1 [2],45 nM
same,IC50,[1],1780 nM
CC[C@@H](C(=O)Nc1ccc2cc(C(=O)NO)sc2c1)c1ccccc1,IC50,Histone deacetylase 1 [2],60 nM
same,IC50,[1],530 nM
O=C(NCc1ccccc1)c1ccc2cc(C(=O)NO)sc2c1,IC50,Histone deacetylase 1 [2],55 nM
same,IC50,[1],1100 nM
O=C(NCCc1ccccc1)c1ccc2sc(C(=O)NO)cc2c1,IC50,Histone deacetylase 1 [2],155 nM
same,IC50,[1],5330 nM
O=C(NO)c1ccsc1,IC50,Histone deacetylase 1 [2],9700 nM
CC[C@H](C(=O)Nc1ccc2cc(C(=O)NO)sc2c1)c1ccccc1,IC50,Histone deacetylase 1 [2],20 nM
same,IC50,[1],140 nM
O=C(Cc1ccccc1)Nc1ccc2sc(C(=O)NO)cc2c1,IC50,Histone deacetylase 1 [2],30 nM
same,IC50,[1],1160 nM
O=C(NO)c1cc2cc(CNCCc3ccccc3)ccc2s1,IC50,Histone deacetylase 1 [2],200 nM
same,IC50,[1],945 nM
COc1ccc(CC(=O)Nc2ccc3cc(C(=O)NO)sc3c2)cc1,IC50,Histone deacetylase 1 [2],20 nM
same,IC50,[1],205 nM
O=C(NC(c1ccccc1)c1ccccc1)c1ccc2cc(C(=O)NO)sc2c1,IC50,Histone deacetylase 1 [2],285 nM
same,IC50,[1],2960 nM
O=C(NO)c1cccs1,IC50,Histone deacetylase 1 [2],6600 nM
O=C(Nc1ccccc1)c1ccc2sc(C(=O)NO)cc2c1,IC50,Histone deacetylase 1 [2],600 nM
same,IC50,[1],6140 nM
